Experimental data pooled from the literature.
Each line is one published result; the experiments were not run side by side.
Observed: cell growth or viability

SMILES	cell line	method	time	IC50
CC(=O)c1cccc(N=Nc2c(C(=O)O)cc(O)c(O)c2O)c1	PANC-1	MTT	–	9.2 µM
Cc1c(OCC(F)(F)F)ccnc1COc1ccc(NC(=O)Nc2cccc(C(F)(F)F)c2)cc1	L02	MTT	72 h	> 100 µM
C#Cc1cccc(Nc2ncnc3cc(OCCOC)c(OCCOC)cc23)c1	PANC-1	MTT	–	0.05 µM
COc1cc2nccc(Oc3ccc(NC(=O)C4(C(=O)Nc5ccc(F)cc5)CC4)cc3)c2cc1OC	OCI-AML-3	trypan blue	72 h	> 9 µM
Cc1ccc2c(Cl)cc(Cl)c(O)c2n1	L02	MTT	48 h	> 100 µM
COc1cc(-c2ncn(/C=C\C(=O)OC(C)C)n2)cc(C(F)(F)F)c1	OCI-AML-3	–	72 h	0.112 µM
c1cnc2c(c1)ccc1cccnc12	L02	MTT	48 h	> 50 µM
COc1c(C)cnc(COc2ccc(NC(=O)Nc3cc(F)cc(F)c3)cc2)c1C	L02	MTT	72 h	> 100 µM
Oc1ccc(Nc2nc(-c3ccc(Cl)cc3)cs2)cc1	WM-115	MTS	72 h	11.7 µM
Cc1cc(Oc2ccc(NC(=O)c3sc(-c4ccccc4)nc3C)cc2)c2nncn2n1	L02	MTT	–	> 50 µM
Cc1ccc2c(Br)cc(Br)c(O)c2n1	L02	MTT	48 h	> 100 µM
Cc1cc(Oc2ccc(NC(=O)c3cnn(-c4ccc(Cl)cc4)c3C(F)(F)F)cc2F)c2nncn2n1	L02	MTT	–	> 50 µM
COc1ccnc(COc2ccc(NC(=O)Nc3ccc(Cl)c(C(F)(F)F)c3)cc2)c1OC	L02	MTT	72 h	> 100 µM
O=c1[nH]cc(F)c(=O)[nH]1	human Lymphocyte	–	72 h	18 µM
N[C@@H](CC(=O)N1CCN(C(c2ccc(F)cc2)c2ccc(F)cc2)CC1)C(=O)N1Cc2ccccc2C1	OCI-AML2	ATP luminescence	48 h	1.41 µM
COc1cccc2c1C(=O)c1c(O)c3c(c(O)c1C2=O)C[C@@](O)(C(=O)CO)C[C@@H]3O[C@H]1C[C@H](N)[C@H](O)[C@H](C)O1	CCD-986Sk	MTT	48 h	> 10 µg/mL
Cc1cc(Oc2ccc(NC(=O)c3cnn(-c4ccc(Cl)cc4)c3C(F)(F)F)cc2F)n2ncnc2n1	L02	MTT	–	> 50 µM
Cc1ccc(S(=O)(=O)N(C)CC(=O)N(Cc2ccc(C3CCCCC3)cc2)c2ccc(C(=O)O)c(O)c2)cc1	OCI-AML2	–	–	35.9 µM

SMILES	cell line	method	time	IC50
COCCCOc1ccnc(COc2ccc(NC(=O)Nc3ccc(OC)cc3)cc2)c1C	L02	MTT	72 h	> 100 µM
Cc1cc(Oc2ccc(NC(=O)c3sc(-c4ccc(F)cc4)nc3C)cc2)c2nncn2n1	L02	MTT	–	> 50 µM
COCCCOc1ccnc(COc2ccc(NC(=O)Nc3ccc(F)cc3)cc2)c1C	L02	MTT	72 h	> 100 µM
C#CCSc1nc(Sc2nnnn2-c2ccccc2)c2nnn(Cc3ccc(OC)cc3)c2n1	OCI-AML-3	MTS	6 days	4.72 µM
CCn1c(=O)c(-c2ccc(-c3cncs3)cc2Cl)cc2cnc(Nc3ccc(N4CCN(C)CC4)cc3)nc21	PANC-1	MTT	24 h	14.1 µM
Cc1cc(Oc2ccc(NC(=O)c3sc(-c4ccccc4)nc3C)cc2F)c2nncn2n1	L02	MTT	–	> 50 µM
CCOc1cc(OCC)cc(C(=O)O[C@@H]2CN3Cc4c(cc5c(c4OC)OCO5)[C@@]24C=C[C@H](OC)C[C@@H]34)c1	PANC-1	WST-1	–	8.3 µM
COCCCOc1ccnc(COc2ccc(NC(=O)Nc3cc(F)cc(F)c3)cc2)c1C	L02	MTT	72 h	> 100 µM
CCN1CCN(c2ccc(Nc3cc(N(C)C(=O)Nc4c(Cl)c(OC)cc(OC)c4Cl)ncn3)cc2)CC1	Li-7	ATP luminescence	96 h	> 1 µM
CO[C@H]1/C=C\C=C(/C)C(=O)NC2=CC(=O)C(NCCN(C)C)=C(C[C@@H](C)C[C@H](OC)[C@H](O)[C@@H](C)/C=C(\C)[C@@H]1OC(N)=O)C2=O	ARPE-19	MTT	–	0.15 µM
Cc1cc(Oc2ccc(NC(=O)c3sc(-c4cccnc4)nc3C)cc2)n2ncnc2n1	L02	MTT	–	> 50 µM
CO[C@H]1/C=C\C=C(/C)C(=O)NC2=C(C)C(=O)C(NCCN(C)C)=C(C[C@@H](C)C[C@H](OC)[C@H](O)[C@@H](C)/C=C(\C)[C@@H]1OC(N)=O)C2=O	ARPE-19	MTT	–	> 20 µM
O=C(N/N=C/c1c(O)ccc2ccccc12)c1cc(-c2ccc3ccccc3c2)n[nH]1	WM-115	MTS	24 h	9.7 µM
COc1c(C)cnc(COc2ccc(NC(=O)Nc3ccc(Cl)cc3)cc2)c1C	L02	MTT	72 h	> 100 µM
Nc1nc(Nc2ccc3c(c2)CC[C@@H](N2CCCC2)CC3)nn1-c1cc2c(nn1)-c1ccccc1CCC2	OCI-AML-3	trypan blue	72 h	2.9 µM
Cc1c(OCC(F)(F)F)ccnc1COc1ccc(NC(=O)Nc2ccc(F)cc2)cc1	L02	MTT	72 h	> 100 µM
CC[C@@H](C)[C@H](N)C(=O)N1Cc2ccccc2C1	OCI-AML2	ATP luminescence	48 h	1.44 µM
